ChEMBL document CHEMBL3600355, “The importance of the 6- and 7-positions of tetrahydroisoquinolines as selective antagonists for the orexin 1 receptor” (Bioorg Med Chem, 2015)
The source made the active and inactive calls. The rule behind the calls is not given here.

Experiments:
[1] = target: T1, Orexin receptor type 2 (Homo sapiens) (UniProt O43614); assay: Antagonist activity at human OX2 receptor expressed in CHO-RD-HGA16 cells assessed as inhibition of orexin-A-induced calcium mobilization at 10 uM preincubated for 15 mins followed by orexin-A addition measured every 1.52 secs over 60 secs by calcium 5 dye-based fluorescence assay relative to control; format: functional, cell-based
T1 sequence (whole entry): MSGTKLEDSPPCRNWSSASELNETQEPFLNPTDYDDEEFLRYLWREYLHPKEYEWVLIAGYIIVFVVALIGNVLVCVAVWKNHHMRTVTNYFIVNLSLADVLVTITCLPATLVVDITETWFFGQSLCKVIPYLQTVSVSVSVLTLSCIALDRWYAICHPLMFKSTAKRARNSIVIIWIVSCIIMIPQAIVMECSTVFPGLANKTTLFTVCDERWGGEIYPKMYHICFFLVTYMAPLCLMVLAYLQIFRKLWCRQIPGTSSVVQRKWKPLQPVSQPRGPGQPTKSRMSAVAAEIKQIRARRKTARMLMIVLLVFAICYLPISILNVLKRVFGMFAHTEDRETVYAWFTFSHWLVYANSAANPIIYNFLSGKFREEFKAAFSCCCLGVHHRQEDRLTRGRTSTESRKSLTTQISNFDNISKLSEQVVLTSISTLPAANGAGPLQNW
Method in brief: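 OX2 stable CHO-RD-HGA16 cells, Calcium 5 dye-loaded, were pre-incubated 15 min at 37°C with compound at 10 μM before orexin A addition. Calcium fluorescence was read every 1.52 s for 60 s and percent inhibition of the orexin A response recorded.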

[2] = target: T2, Orexin/Hypocretin receptor type 1 (Homo sapiens) (UniProt O43613); assay: Competitive antagonist activity at human OX1 receptor expressed in CHO-RD-HGA16 cells assessed as inhibition of orexin-A-induced calcium mobilization preincubated for 1 hr followed by orexin-A addition measured every 1.52 secs over 60 secs by calcium 5 dye-based fluorescence assay; format: functional, cell-based
T2 sequence (whole entry): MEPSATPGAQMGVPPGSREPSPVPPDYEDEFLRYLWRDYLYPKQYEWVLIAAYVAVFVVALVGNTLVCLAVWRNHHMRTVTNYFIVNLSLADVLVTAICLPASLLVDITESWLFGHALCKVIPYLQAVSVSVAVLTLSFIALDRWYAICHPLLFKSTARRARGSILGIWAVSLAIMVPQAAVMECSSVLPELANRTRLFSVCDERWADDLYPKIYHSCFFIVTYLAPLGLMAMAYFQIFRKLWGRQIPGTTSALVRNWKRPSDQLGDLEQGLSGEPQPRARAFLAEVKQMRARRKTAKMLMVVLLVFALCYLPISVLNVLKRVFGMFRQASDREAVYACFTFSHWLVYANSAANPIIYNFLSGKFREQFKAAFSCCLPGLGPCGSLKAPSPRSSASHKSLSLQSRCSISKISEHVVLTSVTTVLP
Method in brief: (§1)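 Curve-shift assay in human OX1 CHO-RD-HGA16 cells, with antagonist–receptor pre-incubation lengthened to 45 min or 1 hr before orexin A addition. Calcium 5 fluorescence was monitored, and each point is a composite of at least three experiments in duplicate.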

[3] = target: T2, Orexin/Hypocretin receptor type 1 (Homo sapiens); assay: Competitive antagonist activity at human OX1 receptor expressed in CHO-RD-HGA16 cells assessed as inhibition of orexin-A-induced calcium mobilization preincubated for 45 mins followed by orexin-A addition measured every 1.52 secs over 60 secs by calcium 5 dye-based fluorescence assay; format: functional, cell-based; method in brief: as §1
[4] = target: T2, Orexin/Hypocretin receptor type 1 (Homo sapiens); assay: Insurmountable antagonist activity at human OX1 receptor expressed in CHO-RD-HGA16 cells assessed as inhibition of orexin-A-induced calcium mobilization preincubated for 15 mins followed by orexin-A addition measured every 1.52 secs over 60 secs by calcium 5 dye-based fluorescence assay; format: functional, cell-based
Method in brief: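 Human OX1 or OX2 stable CHO-RD-HGA16 cells were dye-loaded with Calcium 5, then given a single compound concentration for 15 min at 37°C. Orexin A serial dilutions were added at 19 s and fluorescence read every 1.52 s over 60 s. Orexin A EC50 curves were run with and without compound and fitted to a three-parameter logistic. Apparent Ke was taken from the right-shift; three independent experiments in duplicate, N=2 where Ke >10 μM.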

[5] = target: T2, Orexin/Hypocretin receptor type 1 (Homo sapiens); assay: Competitive antagonist activity at human OX1 receptor expressed in CHO-RD-HGA16 cells assessed as inhibition of orexin-A-induced calcium mobilization compound treated simultaneous with orexin-A by fluorescence assay; format: functional, cell-based
Method in brief: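 Antagonist and orexin A were added simultaneously to Calcium 5-loaded human OX1 CHO-RD-HGA16 cells, with calcium mobilization curve-shift measured. Data are composites of at least three experiments in duplicate.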

[6] = target: T2, Orexin/Hypocretin receptor type 1 (Homo sapiens); assay: Agonist activity at human OX1 receptor expressed in CHO-RD-HGA16 cells assessed as induction of calcium mobilization at 10 uM measured every 1.52 secs over 60 secs by calcium 5 dye-based fluorescence assay; format: functional, cell-based
Method in brief: (§2)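 Stable CHO-RD-HGA16 lines overexpressing human OX1 or OX2, plated overnight at 25,000 cells/well, 37°C, 5% CO2. Loaded 45 min with Calcium 5 dye in HBSS/20 mM HEPES/2.5 mM probenecid, pH 7.4. Compound tested alone at 10 μM; fluorescence (ex 485/em 525 nm) read every 1.52 s for 60 s.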

[7] = target: T1, Orexin receptor type 2 (Homo sapiens); assay: Agonist activity at human OX2 receptor expressed in CHO-RD-HGA16 cells assessed as induction of calcium mobilization at 10 uM measured every 1.52 secs over 60 secs by calcium 5 dye-based fluorescence assay; format: functional, cell-based; method in brief: as §2
Homo sapiens [8] = species on record: Homo sapiens; assay: Selectivity for human OX1 receptor over human OX2 receptor
Homo sapiens [9] = species on record: Homo sapiens; assay: Selectivity ratio of Ke(app) for human OX2 receptor to Ke(app) for human OX1 receptor

SMILES	inhibition [1] [%]	also measured
COc1ccc(CC2c3ccc(NCCCC(=O)OC(C)(C)C)cc3CCN2CC(=O)NCc2ccccc2)cc1OC (stereo not drawn)	< 50	Ke(app) [2]: 1010 nM; inhibition [3]: Active; inhibition [4]: Active; inhibition [5]: Active
COc1ccc(CC2c3ccc(NS(C)(=O)=O)cc3CCN2CC(=O)NCc2ccccc2)cc1OC (stereo not drawn)	< 50	–
CCCCOc1ccc2c(c1)C(Cc1ccc(OC)c(OC)c1)N(CC(=O)NCc1ccccc1)CC2 (stereo not drawn)	< 50	Activity [6]: inactive; Activity [7]: inactive
COc1ccc(CC2c3ccc(N(C)C)cc3CCN2CC(=O)NCc2ccccc2)cc1OC (stereo not drawn)	< 50	–
COc1ccc(CC2c3ccc(N4CCCCC4)cc3CCN2CC(=O)NCc2ccccc2)cc1OC (stereo not drawn)	< 50	–
COc1ccc(CC2c3ccc(OS(=O)(=O)c4ccccc4)cc3CCN2CC(=O)NCc2ccccc2)cc1OC (stereo not drawn)	< 50	–
CCCCCCNc1ccc2c(c1)CCN(CC(=O)NCc1ccccc1)C2Cc1ccc(OC)c(OC)c1 (stereo not drawn)	< 50	–
COc1ccc(CC2c3ccc(NCC4CC4)cc3CCN2CC(=O)NCc2ccccc2)cc1OC (stereo not drawn)	< 50	–
COc1ccc(CC2c3ccc(NC(=O)Nc4ccccc4)cc3CCN2CC(=O)NCc2ccccc2)cc1OC (stereo not drawn)	< 50	–
COC(=O)CCCCNc1ccc2c(c1)CCN(CC(=O)NCc1ccccc1)C2Cc1ccc(OC)c(OC)c1 (stereo not drawn)	< 50	–
COc1ccc(CC2c3ccc(NCC(=O)N(C)C)cc3CCN2CC(=O)NCc2ccccc2)cc1OC (stereo not drawn)	< 50	–
CCOC(=O)CCCNc1ccc2c(c1)CCN(CC(=O)NCc1ccccc1)C2Cc1ccc(OC)c(OC)c1 (stereo not drawn)	–	Activity [6]: inactive; Activity [7]: inactive
COc1ccc(CC2c3ccc(NCCCCOc4ccccc4)cc3CCN2CC(=O)NCc2ccccc2)cc1OC (stereo not drawn)	< 50	–
CCOC(=O)CCNc1ccc2c(c1)CCN(CC(=O)NCc1ccccc1)C2Cc1ccc(OC)c(OC)c1 (stereo not drawn)	< 50	Activity [6]: inactive; Activity [7]: inactive
COc1ccc(CC2c3ccc(NCc4cccnc4)cc3CCN2CC(=O)NCc2ccccc2)cc1OC (stereo not drawn)	< 50	–
COc1ccc(CC2c3ccc(NC(C)=O)cc3CCN2CC(=O)NCc2ccccc2)cc1OC (stereo not drawn)	< 50	–
COc1ccc(CC2c3ccc(NCc4ccncc4)cc3CCN2CC(=O)NCc2ccccc2)cc1OC (stereo not drawn)	< 50	–
COc1ccc(CC2c3ccc(NC(=O)c4ccccc4)cc3CCN2CC(=O)NCc2ccccc2)cc1OC (stereo not drawn)	< 50	–
COc1ccc(CC2c3ccc(N4CCCC4)cc3CCN2CC(=O)NCc2ccccc2)cc1OC (stereo not drawn)	< 50	–
CCCCCCNC(=O)Nc1ccc2c(c1)CCN(CC(=O)NCc1ccccc1)C2Cc1ccc(OC)c(OC)c1 (stereo not drawn)	< 50	–
COc1ccc(CCNc2ccc3c(c2)CCN(CC(=O)NCc2ccccc2)C3Cc2ccc(OC)c(OC)c2)cc1OC (stereo not drawn)	< 50	inhibition [2]: Active; Ke(app) [3]: 2180 nM; inhibition [4]: Active; inhibition [5]: Active
CCOc1ccc2c(c1)C(Cc1ccc(OC)c(OC)c1)N(CC(=O)NCc1ccccc1)CC2 (stereo not drawn)	< 50	Ratio Ke (Homo sapiens [8]): 268; Activity [6]: inactive; Activity [7]: inactive
CCCNc1ccc2c(c1)CCN(CC(=O)NCc1ccccc1)C2Cc1ccc(OC)c(OC)c1 (stereo not drawn)	< 50	–

SMILES	inhibition [1] [%]	also measured
COc1ccc(CC2c3ccc(N(C)Cc4ccccc4)cc3CCN2CC(=O)NCc2ccccc2)cc1OC (stereo not drawn)	< 50	–
COc1ccc(CC2c3ccc(OCC(F)(F)F)cc3CCN2CC(=O)NCc2ccccc2)cc1OC (stereo not drawn)	< 50	–
CCCOc1ccc2c(c1)CCN(CC(=O)NCc1ccccc1)C2Cc1ccc(OC)c(OC)c1 (stereo not drawn)	< 50	–
CCOC(=O)CCCOc1ccc2c(c1)CCN(CC(=O)NCc1ccccc1)C2Cc1ccc(OC)c(OC)c1 (stereo not drawn)	< 50	Ke(app) [2]: 1000 nM; inhibition [3]: Active; inhibition [4]: Active; inhibition [5]: Active; Activity [6]: inactive; Activity [7]: inactive
CCCCCCN(C)c1ccc2c(c1)CCN(CC(=O)NCc1ccccc1)C2Cc1ccc(OC)c(OC)c1 (stereo not drawn)	< 50	–
CCCN(CCC)c1ccc2c(c1)CCN(CC(=O)NCc1ccccc1)C2Cc1ccc(OC)c(OC)c1 (stereo not drawn)	< 50	–
CCOC(=O)C(C)Nc1ccc2c(c1)CCN(CC(=O)NCc1ccccc1)C2Cc1ccc(OC)c(OC)c1 (stereo not drawn)	< 50	–
CCCN(C)c1ccc2c(c1)CCN(CC(=O)NCc1ccccc1)C2Cc1ccc(OC)c(OC)c1 (stereo not drawn)	< 50	Activity [6]: inactive; Activity [7]: inactive
COc1ccc(CC2c3ccc(OCc4ccccc4)cc3CCN2CC(=O)NCc2ccccc2)cc1OC (stereo not drawn)	< 50	–
CCCCCN(C)c1ccc2c(c1)CCN(CC(=O)NCc1ccccc1)C2Cc1ccc(OC)c(OC)c1 (stereo not drawn)	< 50	–
COc1ccc2c(c1)C(Cc1ccc(OC)c(OC)c1)N(CC(=O)NCc1ccccc1)CC2 (stereo not drawn)	–	Activity [6]: inactive; Activity [7]: inactive
COc1ccc(CC2c3ccc(N(C)CC4CC4)cc3CCN2CC(=O)NCc2ccccc2)cc1OC (stereo not drawn)	< 50	–
COc1ccc(CC2c3cc(OC(C)C)ccc3CCN2CC(=O)NCc2ccccc2)cc1OC (stereo not drawn)	< 50	Ratio Ke (Homo sapiens [8]): 201; Activity [6]: inactive; Activity [7]: inactive
CCCCCNc1ccc2c(c1)CCN(CC(=O)NCc1ccccc1)C2Cc1ccc(OC)c(OC)c1 (stereo not drawn)	< 50	–
CCCOc1ccc2c(c1)C(Cc1ccc(OC)c(OC)c1)N(CC(=O)NCc1ccccc1)CC2 (stereo not drawn)	–	Ratio Ke (Homo sapiens [9]): 108; Activity [6]: inactive; Activity [7]: inactive
COc1ccc(CC2c3ccc(NC(C)C)cc3CCN2CC(=O)NCc2ccccc2)cc1OC (stereo not drawn)	< 50	–
COc1ccc(CC2c3ccc(NCc4ccccc4)cc3CCN2CC(=O)NCc2ccccc2)cc1OC (stereo not drawn)	< 50	–
CCOC(=O)CNc1ccc2c(c1)CCN(CC(=O)NCc1ccccc1)C2Cc1ccc(OC)c(OC)c1 (stereo not drawn)	< 50	Activity [6]: inactive; Activity [7]: inactive
CCOC(=O)CCCCCCOc1ccc2c(c1)CCN(CC(=O)NCc1ccccc1)C2Cc1ccc(OC)c(OC)c1 (stereo not drawn)	< 50	–
COc1ccc(CC2c3ccc(NCCCc4ccccc4)cc3CCN2CC(=O)NCc2ccccc2)cc1OC (stereo not drawn)	< 50	–
CCOC(=O)CCCCCCNc1ccc2c(c1)CCN(CC(=O)NCc1ccccc1)C2Cc1ccc(OC)c(OC)c1 (stereo not drawn)	< 50	–
COc1ccc(CC2c3ccc(NCCN4CCCCC4)cc3CCN2CC(=O)NCc2ccccc2)cc1OC (stereo not drawn)	< 50	–
COc1ccc(CC2c3ccc(OC(C)C)cc3CCN2CC(=O)NCc2ccccc2)cc1OC (stereo not drawn)	< 50	–
